Experimental data from ChEMBL document CHEMBL1135685, “Tumor-specific novel taxoid-monoclonal antibody conjugates” (J Med Chem, 2002).

Experiments:
Format in all cases: functional, cell-based
[1] = test system: A-431; experiment: In vitro cytotoxicity of compound against human A431 (epidermoid) cancer cell line after 72 hr of drug exposure; details: A-431, 72 h
Summary of the method: (§1)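 Cytotoxicity was measured as an IC50 on a panel of human cancer lines: A431 (epidermoid), A549 (non-small-cell lung), MCF7 (breast) and MCF7-MDR (breast). The parent, unmodified taxoids were tested on the same lines.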

[2] = test system: A549; experiment: In vitro cytotoxicity of compound against human A549 (non small cell lung) cancer cell line after 72 hr of drug exposure; details: A549, 72 h; summary of the method: as §1
[3] = test system: NCI/ADR-RES; experiment: In vitro cytotoxicity of compound against human MCF-7-MDR (breast) cancer cell line after 72 hr of drug exposure; summary of the method: as §1

SMILES	IC50 [1] [nM]	IC50 [2] [nM]	IC50 [3] [nM]
CSSCCC(=O)O[C@H]1C(=O)[C@@]2(C)[C@H]([C@H](OC(=O)c3ccccc3)[C@]3(O)C[C@H](OC(=O)[C@H](O)[C@H](C=C(C)C)NC(=O)OC(C)(C)C)C(C)=C1C3(C)C)[C@]1(OC(C)=O)CO[C@@H]1C[C@@H]2O	0.5	0.8	–
CSSc1cccc(C(=O)O[C@H]2[C@@H]3[C@]4(OC(C)=O)CO[C@@H]4C[C@H](O)[C@@]3(C)C(=O)[C@H](OC(C)=O)C3=C(C)[C@@H](OC(=O)[C@H](O)[C@H](C=C(C)C)NC(=O)OC(C)(C)C)C[C@]2(O)C3(C)C)c1	> 3	> 3	–
CSSCCC(=O)O[C@H]1C[C@H]2OC[C@@]2(OC(C)=O)[C@H]2[C@H](OC(=O)c3ccccc3)[C@]3(O)C[C@H](OC(=O)[C@H](O)[C@H](C=C(C)C)NC(=O)OC(C)(C)C)C(C)=C([C@@H](OC(=O)N4CCOCC4)C(=O)[C@]12C)C3(C)C	> 3	–	–
CCC(=O)O[C@H]1C(=O)[C@@]2(C)[C@H]([C@H](OC(=O)c3ccccc3)[C@]3(O)C[C@H](OC(=O)[C@H](OC(=O)CCSSC)[C@H](C=C(C)C)NC(=O)OC(C)(C)C)C(C)=C1C3(C)C)[C@]1(OC(C)=O)CO[C@@H]1C[C@@H]2O	> 3	0.9	–
CCC(=O)O[C@H]1C(=O)[C@@]2(C)[C@H]([C@H](OC(=O)c3ccccc3)[C@]3(O)C[C@H](OC(=O)[C@H](O)[C@H](C=C(C)C)NC(=O)OC(C)(C)C)C(C)=C1C3(C)C)[C@]1(OC(C)=O)CO[C@@H]1C[C@@H]2O	0.09	0.1	2.2
CSSCC(=O)O[C@H]1C(=O)[C@@]2(C)[C@H]([C@H](OC(=O)c3ccccc3)[C@]3(O)C[C@H](OC(=O)[C@H](O)[C@H](C=C(C)C)NC(=O)OC(C)(C)C)C(C)=C1C3(C)C)[C@]1(OC(C)=O)CO[C@@H]1C[C@@H]2O	0.7	0.8	–
CC(=O)O[C@H]1C(=O)[C@@]2(C)[C@H]([C@H](OC(=O)c3ccccc3)[C@]3(O)C[C@H](OC(=O)[C@H](O)[C@@H](NC(=O)c4ccccc4)c4ccccc4)C(C)=C1C3(C)C)[C@]1(OC(C)=O)CO[C@@H]1C[C@@H]2O [PACLITAXEL]	–	–	299
CCC(=O)O[C@H]1C(=O)[C@]2(C)[C@@H](OC(=O)CCSSC)C[C@H]3OC[C@@]3(OC(C)=O)[C@H]2[C@H](OC(=O)c2ccccc2)[C@]2(O)C[C@H](OC(=O)[C@H](O)[C@H](C=C(C)C)NC(=O)OC(C)(C)C)C(C)=C1C2(C)C	2	–	–
CSSc1cccc(C(=O)O[C@H]2C(=O)[C@@]3(C)[C@H]([C@H](OC(=O)c4ccccc4)[C@]4(O)C[C@H](OC(=O)[C@H](O)[C@H](C=C(C)C)NC(=O)OC(C)(C)C)C(C)=C2C4(C)C)[C@]2(OC(C)=O)CO[C@@H]2C[C@@H]3O)c1	> 3	> 3	–
